Measured values reported in ChEMBL document CHEMBL3120154, “2-[N-Alkyl(R-phenyl)-aminomethyl]-3-phenyl-7-trifluoromethylquinoxalines as anticancer agents inhibitors of folate enzymes” (Eur J Med Chem, 2014).

Experiments:
Assay type in all cases: functional
Malme-3M [1] = assay: Cytotoxicity against human MALME-3M cells at 10^-5 M after 48 hrs by SRB assay; details: read-out: GI
Malme-3M [2] = assay: Cytotoxicity against human MALME-3M cells at 10^-6 M after 48 hrs by SRB assay; details: read-out: GI
HL-60(TB) = assay: Cytotoxicity against human HL-60(TB) cells at 10^-7 M after 48 hrs by SRB assay; details: HL-60, 48 h, read-out: GI
In short: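 NCI 60-human-tumour-cell-line screen run over a 5-log dose range (100, 10, 1, 0.1 and 0.01 µM). Cells were exposed to drug for 48 h. Growth was estimated by sulforhodamine B protein staining. Values are percent growth inhibition at each concentration, relative to untreated control cells.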

OVCAR-8 = assay: Cytotoxicity against human OVCAR8 cells after 48 hrs by SRB assay; details: OVCAR-8, 48 h
SR [3] = assay: Cytotoxicity against human SR cells at 10^-7 M after 48 hrs by SRB assay; details: read-out: GI
RPMI-8226 [4] = assay: Cytotoxicity against human RPMI8226 cells at 10^-8 M after 48 hrs by SRB assay; details: RPMI-8226, 48 h, read-out: GI
RXF 393 = assay: Cytotoxicity against human RXF393 cells at 10^-7 M after 48 hrs by SRB assay; details: RXF 393, 48 h, read-out: GI
SR [5] = assay: Cytotoxicity against human SR cells at 10^-6 M after 48 hrs by SRB assay; details: read-out: GI
[6] = Cytotoxicity against human UACC257 cells at 10^-7 M after 48 hrs by SRB assay; details: UACC-257, 48 h, read-out: GI
HCT-15 = assay: Cytotoxicity against human HCT15 cells at 10^-7 M after 48 hrs by SRB assay; details: HCT-15, 48 h, read-out: GI
COLO 205 = assay: Cytotoxicity against human COLO205 cells at 10^-7 M after 48 hrs by SRB assay; details: COLO 205, 48 h, read-out: GI
LOX IMVI = assay: Cytotoxicity against human LOXIMVI cells at 10^-7 M after 48 hrs by SRB assay; details: read-out: GI
NCI-H23 = assay: Cytotoxicity against human NCI-H23 cells at 10^-7 M after 48 hrs by SRB assay; details: NCI-H23, 48 h, read-out: GI
SK-OV-3 [7] = assay: Cytotoxicity against human SKOV3 cells at 10^-7 M after 48 hrs by SRB assay; details: SK-OV-3, 48 h, read-out: GI
RPMI-8226 [8] = assay: Cytotoxicity against human RPMI8226 cells at 10^-7 M after 48 hrs by SRB assay; details: RPMI-8226, 48 h, read-out: GI
BT-549 = assay: Cytotoxicity against human BT549 cells at 10^-7 M after 48 hrs by SRB assay; details: BT-549, 48 h, read-out: GI
HCT-116 [9] = assay: Cytotoxicity against human HCT116 cells at 10^-8 M after 48 hrs by SRB assay; details: HCT-116, 48 h, read-out: GI
OVCAR-3 = assay: Cytotoxicity against human OVCAR3 cells at 10^-7 M after 48 hrs by SRB assay; details: OVCAR-3, 48 h, read-out: GI
SK-MEL-5 = assay: Cytotoxicity against human SK-MEL-5 cells at 10^-8 M after 48 hrs by SRB assay; details: SK-MEL-5, 48 h, read-out: GI
HT-29 = assay: Cytotoxicity against human HT-29 cells at 10^-8 M after 48 hrs by SRB assay; details: HT-29, 48 h, read-out: GI
SN12C = assay: Cytotoxicity against human SN12C cells at 10^-8 M after 48 hrs by SRB assay; details: read-out: GI
SNB-19 = assay: Cytotoxicity against human SNB19 cells at 10^-8 M after 48 hrs by SRB assay; details: SNB-19, 48 h, read-out: GI
SK-OV-3 [10] = assay: Cytotoxicity against human SKOV3 cells at 10^-8 M after 48 hrs by SRB assay; details: SK-OV-3, 48 h, read-out: GI
SW-620 = assay: Cytotoxicity against human SW620 cells at 10^-8 M after 48 hrs by SRB assay; details: SW-620, 48 h, read-out: GI
ACHN [11] = assay: Cytotoxicity against human ACHN cells at 10^-7 M after 48 hrs by SRB assay; details: read-out: GI
T47D = assay: Cytotoxicity against human T47D cells at 10^-8 M after 48 hrs by SRB assay; details: read-out: GI
A549 [12] = assay: Cytotoxicity against human A549 cells at 10^-7 M after 48 hrs by SRB assay; details: A549, 48 h, read-out: GI
M14 = assay: Cytotoxicity against human M14 cells at 10^-8 M after 48 hrs by SRB assay; details: M14, 48 h, read-out: GI
MDA-MB-231 = assay: Cytotoxicity against human MDA-MB-231 cells at 10^-7 M after 48 hrs by SRB assay; details: MDA-MB-231, 48 h, read-out: GI
[13] = Cytotoxicity against human EKVX cells at 10^-8 M after 48 hrs by SRB assay; details: read-out: GI
SF-295 = assay: Cytotoxicity against human SF295 cells at 10^-7 M after 48 hrs by SRB assay; details: SF-295, 48 h, read-out: GI
KM12 = assay: Cytotoxicity against human KM12 cells at 10^-7 M after 48 hrs by SRB assay; details: KM12, 48 h, read-out: GI
TK-10 = assay: Cytotoxicity against human TK10 cells at 10^-7 M after 48 hrs by SRB assay; details: TK-10, 48 h, read-out: GI
A549 [14] = assay: Cytotoxicity against human A549 cells after 48 hrs by SRB assay; details: A549, 48 h
PC-3 = assay: Cytotoxicity against human PC3 cells at 10^-7 M after 48 hrs by SRB assay; details: PC-3, 48 h, read-out: GI
ACHN [15] = assay: Cytotoxicity against human ACHN cells at 10^-8 M after 48 hrs by SRB assay; details: read-out: GI
HCT-116 [16] = assay: Cytotoxicity against human HCT116 cells at 10^-7 M after 48 hrs by SRB assay; details: HCT-116, 48 h, read-out: GI
HCC 2998 = assay: Cytotoxicity against human HCC2998 cells at 10^-8 M after 48 hrs by SRB assay; details: HCC 2998, 48 h, read-out: GI
[17] = Cytotoxicity against human OVCAR4 cells at 10^-7 M after 48 hrs by SRB assay; details: OVCAR-4, 48 h, read-out: GI
[18] = Cytotoxicity against human UACC257 cells after 48 hrs by SRB assay; details: UACC-257, 48 h
NCI-H226 = assay: Cytotoxicity against human NCI-H226 cells at 10^-7 M after 48 hrs by SRB assay; details: NCI-H226, 48 h, read-out: GI
[19] = Cytotoxicity against human Hs578T cells at 10^-8 M after 48 hrs by SRB assay; details: Hs-578T, read-out: GI
NCI-H460 = assay: Cytotoxicity against human NCI-H460 cells at 10^-7 M after 48 hrs by SRB assay; details: NCI-H460, 48 h, read-out: GI

C#CCN(Cc1nc2cc(C(F)(F)F)ccc2nc1-c1ccccc1)c1ccc(C)cc1
inhibition of growth at 10 µM (Malme-3M [1]): 41%
inhibition of growth at 1 µM (Malme-3M [2]): < 40%

CCN(Cc1nc2cc(C(F)(F)F)ccc2nc1-c1ccccc1)c1ccc(OC)c(OC)c1
inhibition of growth at 0.1 µM (HL-60(TB)): < 40%
GI50 (OVCAR-8): 1510 nM
inhibition of growth at 0.1 µM (SR [3]): < 40%
inhibition of growth at 0.01 µM (RPMI-8226 [4]): < 40%
inhibition of growth at 0.1 µM (RXF 393): 43%
inhibition of growth at 1 µM (SR [5]): < 40%
inhibition of growth at 0.1 µM [6]: 67%
inhibition of growth at 0.1 µM (HCT-15): < 40%
inhibition of growth at 0.1 µM (COLO 205): < 40%
inhibition of growth at 0.1 µM (LOX IMVI): < 40%
inhibition of growth at 0.1 µM (NCI-H23): < 40%
inhibition of growth at 0.1 µM (SK-OV-3 [7]): < 40%
inhibition of growth at 0.1 µM (RPMI-8226 [8]): < 40%
inhibition of growth at 0.1 µM (BT-549): < 40%
inhibition of growth at 0.01 µM (HCT-116 [9]): < 40%
inhibition of growth at 0.1 µM (OVCAR-3): < 40%
inhibition of growth at 0.01 µM (SK-MEL-5): < 40%
inhibition of growth at 0.01 µM (HT-29): < 40%
inhibition of growth at 0.01 µM (SN12C): < 40%
inhibition of growth at 0.01 µM (SNB-19): < 40%
inhibition of growth at 0.01 µM (SK-OV-3 [10]): < 40%
inhibition of growth at 0.01 µM (SW-620): < 40%
inhibition of growth at 0.1 µM (ACHN [11]): < 40%
inhibition of growth at 0.01 µM (T47D): < 40%
inhibition of growth at 0.1 µM (A549 [12]): 42%
inhibition of growth at 0.01 µM (M14): < 40%
inhibition of growth at 0.1 µM (MDA-MB-231): < 40%
inhibition of growth at 0.01 µM [13]: < 40%
inhibition of growth at 0.1 µM (SF-295): < 40%
inhibition of growth at 0.1 µM (KM12): < 40%
inhibition of growth at 0.1 µM (TK-10): < 40%
GI50 (A549 [14]): 372 nM
inhibition of growth at 0.1 µM (PC-3): < 40%
inhibition of growth at 0.01 µM (ACHN [15]): < 40%
inhibition of growth at 0.1 µM (HCT-116 [16]): < 40%
inhibition of growth at 0.01 µM (HCC 2998): < 40%
inhibition of growth at 0.1 µM [17]: < 40%
GI50 [18]: 25.1 nM
inhibition of growth at 0.1 µM (NCI-H226): < 40%
inhibition of growth at 0.01 µM [19]: < 40%
inhibition of growth at 0.1 µM (NCI-H460): < 40%
